This is an account of results in ChEMBL document CHEMBL1135501, “Synthesis and biological evaluation at nicotinic acetylcholine receptors of N-arylalkyl- and N-aryl-7-azabicyclo[2.2.1]heptanes” (J Med Chem, 2002).

The target in assay [1] is T1, Neuronal acetylcholine receptor; alpha4/beta2 (Rattus norvegicus, UniProt P09483+P12390). Briefly: In vitro binding affinity by inhibiting [3H]cytisine binding in rat brain tissue at Nicotinic acetylcholine receptor alpha4-beta2. In kind it is tissue-based.
The subject of assay [2] is Mus musculus. Briefly: In vivo analgesic agonist activity after subcutaneous administration, using hotplate assay. In kind it is functional. Conditions: sc. In a few lines: (§1)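 Male CD-1 mice (25-35 g) were dosed subcutaneously on the back at 10 mL/kg. Hotplate held at 52 °C; latency was timed to hind-paw lick or jump. Percent effect was calculated as (test − baseline latency)/(12 − baseline latency). ED50 with CI95 came from nonlinear regression of dose-response curves.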

In assay [3] the target is T1, Neuronal acetylcholine receptor; alpha4/beta2. The assay is described as follows: In vitro binding affinity by inhibiting [3H]dopamine release in rat brain tissue at Nicotinic acetylcholine receptor alpha4-beta2. In kind it is functional, tissue-based.
In assay [4] the test system is Mus musculus. Briefly: In vivo analgesic agonist activity after subcutaneous administration, using tail-flick assay. Conditions: sc. The assay is classed as functional. In a few lines:
(§2)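 Male CD-1 mice (25-35 g) were dosed subcutaneously on the back at 10 mL/kg. Tail-flick latency to a focused light beam was read by photocell as the mean of two trials, with a 12 s cutoff. Percent effect was (test − baseline)/(12 − baseline latency). ED50 with CI95 came from nonlinear regression of dose-response curves.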

For assay [5], the target named is T2, Neuronal acetylcholine receptor; alpha4/beta2 (Rattus norvegicus) (UniProt P09483+P12390). The assay is described as follows: In vitro inhibition of [3H]cytisine binding in rat brain tissue at Nicotinic acetylcholine receptor alpha4-beta2 at 100 uM. In kind it is tissue-based.
Assay [6] concerns the target T2, Neuronal acetylcholine receptor; alpha4/beta2 (Rattus norvegicus). Briefly: In vitro % inhibition of [3H]cytisine binding in rat brain tissue at Nicotinic acetylcholine receptor alpha4-beta2 at 100 uM. In kind it is tissue-based.
Assay [7] shares this target. Briefly: In vitro inhibition of [3H]cytisine binding in rat brain tissue at Nicotinic acetylcholine receptor alpha4-beta2. The assay is classed as tissue-based. The settings on record: concentration not given here. In a few lines:
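Membranes were spun at 35 000g and resuspended. They were preincubated on ice for 5 min with test drug, then given 3.5 nM [3H]cytisine for 90 min at 2 °C. Nonspecific binding was taken with 1 mM (-)-nicotine. Drug concentrations were run in triplicate, with filtration and scintillation counting.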

For assay [8], the target named is T1, Neuronal acetylcholine receptor; alpha4/beta2. The assay is described as follows: in vitro binding affinity by inhibiting [3H]cytisine binding in rat brain tissue at Nicotinic acetylcholine receptor alpha4-beta2.
Assay [9] has the same target. The assay is described as follows: In vitro binding affinity by inhibiting [3H]dopamine release in rat brain tissue at aNicotinic acetylcholine receptor alpha4-beta2. In kind it is functional, tissue-based. In a few lines:
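Striatal slices (250 µm) from male Sprague-Dawley rats were loaded with 15 nM [3H]dopamine plus 0.1 mM ascorbic acid at 37 °C for 30 min in oxygenated Krebs-HEPES buffer pH 7.4, with domperidone present after loading. Slices were superfused with a 2 min test-drug pulse (S1), then 10 mM K+ for 2 min (S2). Five drug concentrations were used; S1/S2 fractional release ratios gave EC50.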

Assay [10] deals with Mus musculus. The assay is described as follows: In vivo analgesic activity was measured in mouse upon subcutaneous administration using tail-flick assay. The assay is classed as functional. Conditions: sc. The procedure, abridged: as §2
In assay [11] the test system is Mus musculus. Briefly: In vivo analgesic activity was measured in mouse upon subcutaneous administration using hotplate assay. In kind it is functional. The settings on record: sc. The procedure, abridged:
as §1

T1 sequence (P09483 whole entry): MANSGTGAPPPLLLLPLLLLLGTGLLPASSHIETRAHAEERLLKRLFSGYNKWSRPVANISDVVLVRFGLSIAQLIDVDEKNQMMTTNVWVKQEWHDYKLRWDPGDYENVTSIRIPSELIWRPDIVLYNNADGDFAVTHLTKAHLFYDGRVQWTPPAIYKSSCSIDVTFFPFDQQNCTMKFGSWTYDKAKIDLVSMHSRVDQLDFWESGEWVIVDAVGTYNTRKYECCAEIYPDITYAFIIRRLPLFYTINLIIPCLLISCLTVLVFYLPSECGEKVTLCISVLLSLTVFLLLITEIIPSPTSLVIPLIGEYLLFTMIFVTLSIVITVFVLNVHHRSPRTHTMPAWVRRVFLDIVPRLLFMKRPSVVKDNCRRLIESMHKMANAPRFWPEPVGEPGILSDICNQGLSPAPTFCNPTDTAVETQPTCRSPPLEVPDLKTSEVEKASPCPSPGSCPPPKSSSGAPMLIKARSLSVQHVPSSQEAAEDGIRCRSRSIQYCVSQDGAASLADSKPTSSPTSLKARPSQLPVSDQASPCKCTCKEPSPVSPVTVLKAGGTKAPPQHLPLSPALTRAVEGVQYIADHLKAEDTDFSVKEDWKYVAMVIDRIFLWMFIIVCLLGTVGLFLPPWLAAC
T1 sequence (P12390 whole entry): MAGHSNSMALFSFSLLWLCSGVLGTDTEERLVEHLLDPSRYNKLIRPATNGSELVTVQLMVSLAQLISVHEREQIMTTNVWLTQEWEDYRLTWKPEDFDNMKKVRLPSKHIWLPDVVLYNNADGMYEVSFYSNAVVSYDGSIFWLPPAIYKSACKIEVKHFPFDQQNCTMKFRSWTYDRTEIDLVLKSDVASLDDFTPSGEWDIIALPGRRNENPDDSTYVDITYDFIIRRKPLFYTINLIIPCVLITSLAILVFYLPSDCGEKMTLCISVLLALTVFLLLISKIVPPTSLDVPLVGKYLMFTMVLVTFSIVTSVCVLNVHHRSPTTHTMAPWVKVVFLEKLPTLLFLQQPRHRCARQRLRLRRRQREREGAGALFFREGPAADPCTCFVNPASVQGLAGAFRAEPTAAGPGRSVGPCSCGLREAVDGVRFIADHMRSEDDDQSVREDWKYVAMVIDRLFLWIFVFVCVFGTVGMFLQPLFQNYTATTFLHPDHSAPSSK

As for `Clc1ccc(CN2C3CCC2CC3)cn1`, in assay [1], the affinity, expressed as Ki, was 245 nM. Moreover, the ED50 is 12.2 mg/kg with Mus musculus [2] and 11.1 mg/kg in the assay with Mus musculus [4]. The EC50 in [3] amounted to 79 nM. Turning to `Clc1ccc(C2CC3CCC2N3)cn1` (stereo in doubt; 1) [EPIBATIDINE], the figures for the 50% effective dose (ED50) with Mus musculus [2] and in the assay with Mus musculus [4] were 0.00072 mg/kg and 0.00046 mg/kg, respectively.

In the case of `c1ccc(N2C3CCC2CC3)nc1`, the inhibition in assay [5] is under 50%. In the case of `c1ccc(CN2C3CCC2CC3)nc1`, the affinity in assay [1], expressed as Ki, was 31300 nM. For `Cc1ccc(N2C3CCC2CC3)cc1`, in [6], the inhibition is under 50%. For `c1ccc2nc(CN3C4CCC3CC4)ccc2c1`, the inhibition in assay [7] is under 50%.

`c1cc(N2C3CCC2CC3)ccn1` returned an inhibition in assay [5] of under 50%. Consider `c1cncc(N2C3CCC2CC3)c1`, for which, in assay [5], the inhibition was under 50%. In [5], `c1ccc2ncc(N3C4CCC3CC4)cc2c1` yielded an inhibition of under 50%. `O=c1cccc2n1C[C@@H]1CNC[C@H]2C1` [CYTISINICLINE] gave a Ki in assay [8] of 4.2 nM. Besides, in assay [3], the EC50 worked out at 8.8 nM.

`c1ccc2c(N3C4CCC3CC4)cncc2c1` came in with an inhibition in assay [5] of under 50%. In [9], `c1cncc(CN2C3CCC2CC3)c1` registered an EC50 of 1.4 nM. Moreover, the ED50 amounted to 12.4 mg/kg in the assay with Mus musculus [10] and 5.36 mg/kg in the assay with Mus musculus [11]. In addition, the inhibitory constant (Ki) in assay [1] is 98 nM. As to `Ic1ccc(N2C3CCC2CC3)nc1`, in assay [5], the inhibition was under 50%. Consider `COc1ccc(N2C3CCC2CC3)cn1`, for which the inhibition in assay [5] is under 50%.

In the case of `c1cc(CN2C3CCC2CC3)ccn1`, the inhibition in [5] was under 50%. Take `c1cncc(CCN2C3CCC2CC3)c1`: the inhibition constant Ki in assay [1] came out at 2230 nM.
